{"data": "Results from different studies", "effect on": "enzyme activity", "action": "inhibitor", "PFF0160c": "Dihydroorotate dehydrogenase (quinone), mitochondrial (PFF0160c, Plasmodium falciparum, UniProt Q08210)", "PFF0160c E182D": "Dihydroorotate dehydrogenase (quinone), mitochondrial (PFF0160c, Plasmodium falciparum, UniProt Q08210, E182D)", "note": "Lines come from different studies, so protocols differ."}
{"Compound": "Cc1nc(Nc2ccc(C(F)(F)F)cc2)c2c(C(F)(F)F)noc2n1", "target": "PFF0160c", "technique": "absorbance", "IC50": "33 nM"}
{"Compound": "CCCOc1ccccc1-c1nc2sc3c(c2c(=O)[nH]1)CCN(C)C3", "target": "PFF0160c E182D", "technique": "absorbance", "IC50": "911 nM"}
{"Compound": "Cc1cc(C(C)NC(=O)c2[nH]cc(-c3c[nH]c4cc(C(F)(F)F)ccc34)c2C)no1 (stereo not shown)", "target": "PFF0160c", "technique": "absorbance", "IC50": "> 100000 nM"}
{"Compound": "COC(=O)C1=CNC=C(C(=O)OC)C1c1ccc(Cl)c([N+](=O)[O-])c1", "target": "PFF0160c", "technique": "absorbance", "IC50": "716 nM"}
{"Compound": "Cc1[nH]c(C(=O)NC(C)c2cnn(C)c2)c(C)c1Cc1ccc(C(F)(F)F)nc1 (stereo not shown)", "target": "PFF0160c", "technique": "absorbance", "IC50": "> 30000 nM"}
{"Compound": "Cc1nc(NC2Cc3cc(F)c(F)cc3C2)c2c(C)noc2n1", "target": "PFF0160c", "technique": "absorbance", "IC50": "48 nM"}
{"Compound": "CCN(CC)CC#Cc1ccc2[nH]c(C)c(Cl)c(=O)c2c1", "target": "PFF0160c E182D", "technique": "absorbance", "IC50": "> 10000 nM"}
{"Compound": "Cc1cc(Nc2ccc(Cl)cc2)n2ncnc2n1", "target": "PFF0160c", "IC50": "1600 nM"}
{"Compound": "Cc1c(Cc2ccc(C(F)(F)F)nc2)c[nH]c1C(=O)N[C@@H](C)CO", "target": "PFF0160c", "technique": "absorbance", "IC50": "2700 nM"}
{"Compound": "Cc1nc(Nc2ccc(S(F)(F)(F)(F)F)cc2)c2c(CO)noc2n1", "target": "PFF0160c", "technique": "absorbance", "IC50": "2800 nM"}
